The record followed here is ChEMBL document CHEMBL1152541, “Staurosporine tethered peptide ligands that target cAMP-dependent protein kinase (PKA): optimization and selectivity profiling” (Bioorg Med Chem, 2009).

*1 amine or outer side, *2 acyl side, *3 side chain or, on linkers, in order; H or OH if unused. Where a SMILES comes first, the peptide text is derived from it. Bridges are numbered along the chain shown (N, C = ends). [ ]: non-standard residue; d: D form. The star is where a group is joined. Staurosporine = CO[C@@H]1[C@H](N(C)*)C[C@H]2O[C@]1(C)n1c3ccccc3c3c4c(c5c6ccccc6n2c5c31)C(=O)NC4; Suc = O=C(CCC(=O)[*:2])[*:1]; Dap = NC[C@H](N)C(=O)O; βAla = NCCC(=O)O

The nature of experiment [1]: Ratio of compound to staurosporine binding affinity to PKA in presence of DTT.
Experiment [2] addresses T1, Serine/threonine-protein kinase STK11 (Homo sapiens) (UniProt Q15831).
T1 sequence (whole entry): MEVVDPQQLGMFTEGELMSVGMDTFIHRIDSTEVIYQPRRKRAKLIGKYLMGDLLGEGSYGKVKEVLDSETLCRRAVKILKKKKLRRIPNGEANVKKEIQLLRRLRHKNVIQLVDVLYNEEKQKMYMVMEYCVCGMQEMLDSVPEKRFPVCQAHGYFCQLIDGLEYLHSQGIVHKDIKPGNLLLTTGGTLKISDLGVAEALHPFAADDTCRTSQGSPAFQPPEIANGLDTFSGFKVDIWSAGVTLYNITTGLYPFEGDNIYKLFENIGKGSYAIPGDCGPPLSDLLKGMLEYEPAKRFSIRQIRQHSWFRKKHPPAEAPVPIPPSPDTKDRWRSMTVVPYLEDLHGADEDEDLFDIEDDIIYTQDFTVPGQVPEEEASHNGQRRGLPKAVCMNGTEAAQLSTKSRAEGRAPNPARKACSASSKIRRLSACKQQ
Briefly: Binding affinity to human LKB1 at 500 nM by cell-based competition binding assay relative to control in presence of DTT. The gist of the method: (§1)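 Competition binding screen (Ambit) across a panel of 90 kinases, scoring test ligand displacement of each kinase's binding relative to control. The screen ran under reducing conditions with 7.5 mM DTT.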

The target of experiment [3] is Serine/threonine-protein kinase PAK 4 (Homo sapiens) (UniProt O96013). The experiment is described as follows: Binding affinity to human PAK4 at 500 nM by cell-based competition binding assay relative to control in presence of DTT.
In experiment [4] the target is Mitogen-activated protein kinase 14 (Homo sapiens) (UniProt Q16539). The experiment is described as follows: Binding affinity to human p38alpha at 500 nM by cell-based competition binding assay relative to control in presence of DTT.
The target of experiment [5] is Insulin-like growth factor 1 receptor (Homo sapiens) (UniProt P08069). The experiment is described as follows: Binding affinity to human IGF1R at 500 nM by cell-based competition binding assay relative to control in presence of DTT. The method, boiled down: as §1
Experiment [6] deals with Mitogen-activated protein kinase 3 (Homo sapiens) (UniProt P27361). Briefly: Binding affinity to human ERK1 at 500 nM by cell-based competition binding assay relative to control in presence of DTT. The method, boiled down:
(§2)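 Commercial (Ambit) competitive kinase-binding panel of 90 kinases measured the binding profile. Run under reducing conditions of 7.5 mM DTT. Binding is expressed relative to control.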

For experiment [7], the target named is Glycogen synthase kinase-3 beta (Homo sapiens) (UniProt P49841). The experiment is described as follows: Binding affinity to human GSK3-beta at 500 nM by cell-based competition binding assay relative to control in presence of DTT. The method, boiled down: as §1
Glycogen synthase kinase-3 beta (Homo sapiens), sequence (P49841 whole entry, looked up): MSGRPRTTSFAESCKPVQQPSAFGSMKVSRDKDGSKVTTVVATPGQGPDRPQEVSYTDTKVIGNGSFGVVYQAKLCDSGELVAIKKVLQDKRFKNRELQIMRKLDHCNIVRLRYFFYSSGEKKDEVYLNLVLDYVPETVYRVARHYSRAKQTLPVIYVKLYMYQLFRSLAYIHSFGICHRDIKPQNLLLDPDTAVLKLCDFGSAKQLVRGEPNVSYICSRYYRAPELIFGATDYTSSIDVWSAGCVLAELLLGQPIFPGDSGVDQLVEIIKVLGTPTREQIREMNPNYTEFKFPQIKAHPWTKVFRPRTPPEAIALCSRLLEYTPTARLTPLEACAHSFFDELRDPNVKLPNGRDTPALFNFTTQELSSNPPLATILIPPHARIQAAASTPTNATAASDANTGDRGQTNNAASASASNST
The target of experiment [8] is ALK tyrosine kinase receptor (Homo sapiens) (UniProt Q9UM73). Briefly: Binding affinity to human ALK at 500 nM by cell-based competition binding assay relative to control in presence of DTT. The method, boiled down: (§3)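 Kinase binding profiling ran on a commercial (Ambit) competitive binding screen against a panel of 90 kinases. The screen used reducing conditions with 7.5 mM DTT. To withstand the DTT, the bivalent ligand was tested as its amide isostere, with the disulfide replaced. A staurosporine derivative carrying a 3 β-alanine linker was run as the reference compound.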
ALK tyrosine kinase receptor (Homo sapiens), sequence (Q9UM73 19-1620 limits assumed): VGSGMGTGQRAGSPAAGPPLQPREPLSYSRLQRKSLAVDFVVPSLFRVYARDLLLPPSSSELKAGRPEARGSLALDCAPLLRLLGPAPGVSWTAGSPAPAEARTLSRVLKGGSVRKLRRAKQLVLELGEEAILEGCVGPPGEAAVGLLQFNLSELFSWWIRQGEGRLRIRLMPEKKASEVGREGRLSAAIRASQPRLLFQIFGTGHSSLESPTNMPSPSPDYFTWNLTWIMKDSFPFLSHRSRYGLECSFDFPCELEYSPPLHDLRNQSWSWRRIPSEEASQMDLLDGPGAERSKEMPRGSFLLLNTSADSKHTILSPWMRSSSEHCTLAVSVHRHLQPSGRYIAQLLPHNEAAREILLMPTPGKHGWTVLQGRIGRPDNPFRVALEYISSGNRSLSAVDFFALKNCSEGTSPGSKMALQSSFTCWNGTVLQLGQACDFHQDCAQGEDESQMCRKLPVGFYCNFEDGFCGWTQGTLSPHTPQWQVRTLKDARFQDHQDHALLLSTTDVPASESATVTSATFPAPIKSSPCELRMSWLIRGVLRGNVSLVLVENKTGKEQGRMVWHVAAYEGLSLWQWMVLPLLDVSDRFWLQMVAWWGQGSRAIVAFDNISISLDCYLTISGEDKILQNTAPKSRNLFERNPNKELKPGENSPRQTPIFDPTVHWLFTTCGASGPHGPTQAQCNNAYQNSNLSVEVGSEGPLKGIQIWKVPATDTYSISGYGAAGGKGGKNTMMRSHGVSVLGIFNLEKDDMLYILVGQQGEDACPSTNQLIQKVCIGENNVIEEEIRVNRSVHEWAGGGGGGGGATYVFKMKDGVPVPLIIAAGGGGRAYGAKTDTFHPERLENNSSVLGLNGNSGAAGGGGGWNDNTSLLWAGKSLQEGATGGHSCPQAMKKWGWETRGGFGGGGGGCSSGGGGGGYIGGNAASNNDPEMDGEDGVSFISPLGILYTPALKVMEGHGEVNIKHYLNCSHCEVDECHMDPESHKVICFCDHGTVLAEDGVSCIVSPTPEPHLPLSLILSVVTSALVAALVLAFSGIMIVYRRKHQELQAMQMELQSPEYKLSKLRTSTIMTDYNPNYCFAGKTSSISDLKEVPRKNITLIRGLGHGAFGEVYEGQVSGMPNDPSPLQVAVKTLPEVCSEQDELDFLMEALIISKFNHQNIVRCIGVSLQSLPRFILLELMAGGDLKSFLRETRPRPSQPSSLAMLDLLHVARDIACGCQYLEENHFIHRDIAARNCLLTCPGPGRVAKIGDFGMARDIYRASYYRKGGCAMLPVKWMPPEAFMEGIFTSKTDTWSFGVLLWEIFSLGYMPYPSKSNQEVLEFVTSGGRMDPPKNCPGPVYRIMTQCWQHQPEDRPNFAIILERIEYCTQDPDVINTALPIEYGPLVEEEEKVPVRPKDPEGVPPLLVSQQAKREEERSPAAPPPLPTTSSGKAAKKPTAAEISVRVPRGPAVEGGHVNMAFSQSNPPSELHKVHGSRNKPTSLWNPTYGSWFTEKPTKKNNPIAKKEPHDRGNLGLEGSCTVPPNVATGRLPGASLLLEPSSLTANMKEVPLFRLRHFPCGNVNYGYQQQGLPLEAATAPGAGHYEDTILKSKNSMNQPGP

In experiment [9] the target is Tyrosine-protein kinase BTK (Homo sapiens) (UniProt Q06187). Briefly: Binding affinity to human BTK at 500 nM by cell-based competition binding assay relative to control in presence of DTT. The gist of the method: as §3
Tyrosine-protein kinase BTK (Homo sapiens), sequence (Q06187 whole entry): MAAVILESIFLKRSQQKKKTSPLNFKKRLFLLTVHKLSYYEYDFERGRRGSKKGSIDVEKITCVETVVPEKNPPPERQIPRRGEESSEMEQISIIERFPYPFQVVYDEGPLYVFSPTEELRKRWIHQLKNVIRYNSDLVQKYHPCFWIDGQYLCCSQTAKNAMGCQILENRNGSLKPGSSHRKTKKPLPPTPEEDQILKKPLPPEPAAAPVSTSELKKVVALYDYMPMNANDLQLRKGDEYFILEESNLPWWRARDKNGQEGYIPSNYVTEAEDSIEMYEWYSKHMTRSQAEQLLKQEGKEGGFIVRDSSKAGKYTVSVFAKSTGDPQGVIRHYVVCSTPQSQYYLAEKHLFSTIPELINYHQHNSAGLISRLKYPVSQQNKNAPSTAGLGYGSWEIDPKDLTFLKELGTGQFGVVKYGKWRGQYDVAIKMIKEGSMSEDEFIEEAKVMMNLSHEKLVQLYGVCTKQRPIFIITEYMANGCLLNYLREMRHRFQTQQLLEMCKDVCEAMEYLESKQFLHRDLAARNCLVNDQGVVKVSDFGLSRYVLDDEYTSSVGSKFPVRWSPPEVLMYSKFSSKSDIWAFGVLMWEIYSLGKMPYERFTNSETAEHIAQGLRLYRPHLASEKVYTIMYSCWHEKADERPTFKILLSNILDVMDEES
Experiment [10] addresses Serine/threonine-protein kinase B-raf (Homo sapiens) (UniProt P15056). Briefly: Binding affinity to human BRAF at 500 nM by cell-based competition binding assay relative to control in presence of DTT. The method, boiled down: as §3
Experiment [11] concerns the target T2, Aurora kinase A (Homo sapiens) (UniProt O14965).
T2 sequence (whole entry): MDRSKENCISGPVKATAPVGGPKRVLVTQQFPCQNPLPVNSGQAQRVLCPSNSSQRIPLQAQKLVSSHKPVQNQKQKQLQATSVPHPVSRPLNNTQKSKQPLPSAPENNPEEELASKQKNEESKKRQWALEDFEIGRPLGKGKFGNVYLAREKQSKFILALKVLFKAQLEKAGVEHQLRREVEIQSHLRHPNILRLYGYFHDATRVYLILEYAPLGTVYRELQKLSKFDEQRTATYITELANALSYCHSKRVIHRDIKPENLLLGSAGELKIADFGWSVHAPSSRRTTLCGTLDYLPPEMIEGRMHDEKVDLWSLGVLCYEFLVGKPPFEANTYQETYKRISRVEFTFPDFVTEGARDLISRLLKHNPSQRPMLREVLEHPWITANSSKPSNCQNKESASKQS
The experiment is described as follows: Binding affinity to human aurora kinase A at 500 nM by cell-based competition binding assay relative to control in presence of DTT.

Experiment [12] has as its target MAP kinase-interacting serine/threonine-protein kinase 1 (Homo sapiens) (UniProt Q9BUB5). The experiment is described as follows: Binding affinity to human MKNK1 at 200 nM by cell-based competition binding assay relative to control in presence of DTT.
In experiment [13] the test system is Mast/stem cell growth factor receptor Kit (Homo sapiens), P10721 [D816V]. The experiment is described as follows: Binding affinity to human KIT D816V mutant at 200 nM by cell-based competition binding assay relative to control in presence of DTT. The method, boiled down: as §1
Mast/stem cell growth factor receptor Kit (Homo sapiens), P10721 [D816V], sequence (P10721 whole entry D816V): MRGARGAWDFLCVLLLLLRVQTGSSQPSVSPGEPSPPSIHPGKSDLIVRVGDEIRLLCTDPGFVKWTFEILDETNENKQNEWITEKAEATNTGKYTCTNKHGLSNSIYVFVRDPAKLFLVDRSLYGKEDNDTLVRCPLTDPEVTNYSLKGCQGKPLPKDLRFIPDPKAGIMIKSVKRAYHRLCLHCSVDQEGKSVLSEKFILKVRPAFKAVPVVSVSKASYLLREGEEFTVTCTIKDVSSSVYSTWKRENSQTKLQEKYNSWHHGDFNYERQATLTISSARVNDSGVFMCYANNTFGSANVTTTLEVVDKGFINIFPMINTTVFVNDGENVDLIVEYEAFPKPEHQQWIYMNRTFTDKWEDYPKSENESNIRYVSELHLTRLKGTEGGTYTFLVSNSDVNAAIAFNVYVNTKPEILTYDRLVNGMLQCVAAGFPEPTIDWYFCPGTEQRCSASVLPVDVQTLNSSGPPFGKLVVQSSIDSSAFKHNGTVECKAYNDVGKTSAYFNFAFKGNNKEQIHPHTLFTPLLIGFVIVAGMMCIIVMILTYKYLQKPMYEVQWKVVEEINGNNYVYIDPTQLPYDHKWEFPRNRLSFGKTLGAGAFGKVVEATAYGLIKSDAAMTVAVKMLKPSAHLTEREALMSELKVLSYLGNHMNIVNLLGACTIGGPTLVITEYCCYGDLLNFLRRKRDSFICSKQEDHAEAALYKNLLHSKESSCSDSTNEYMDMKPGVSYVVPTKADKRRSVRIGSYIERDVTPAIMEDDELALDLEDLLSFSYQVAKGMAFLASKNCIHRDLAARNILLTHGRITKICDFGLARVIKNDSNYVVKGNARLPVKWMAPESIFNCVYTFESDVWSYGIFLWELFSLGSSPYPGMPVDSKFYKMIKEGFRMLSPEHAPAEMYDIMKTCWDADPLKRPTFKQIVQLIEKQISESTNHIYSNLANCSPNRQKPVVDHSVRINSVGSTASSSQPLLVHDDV
Experiment [14] addresses Serine/threonine-protein kinase PLK3 (Homo sapiens) (UniProt Q9H4B4). The experiment is described as follows: Binding affinity to human PLK3 at 200 nM by cell-based competition binding assay relative to control in presence of DTT.
Experiment [15] has as its target Mitogen-activated protein kinase 3 (Homo sapiens) (UniProt P27361). The experiment is described as follows: Binding affinity to human ERK1 at 200 nM by cell-based competition binding assay relative to control in presence of DTT. The gist of the method:
as §2

In experiment [16] the target is Serine/threonine-protein kinase pim-2 (Homo sapiens) (UniProt Q9P1W9). The experiment is described as follows: Binding affinity to human PIM2 at 200 nM by cell-based competition binding assay relative to control in presence of DTT.
Serine/threonine-protein kinase pim-2 (Homo sapiens), sequence (Q9P1W9 whole entry, looked up): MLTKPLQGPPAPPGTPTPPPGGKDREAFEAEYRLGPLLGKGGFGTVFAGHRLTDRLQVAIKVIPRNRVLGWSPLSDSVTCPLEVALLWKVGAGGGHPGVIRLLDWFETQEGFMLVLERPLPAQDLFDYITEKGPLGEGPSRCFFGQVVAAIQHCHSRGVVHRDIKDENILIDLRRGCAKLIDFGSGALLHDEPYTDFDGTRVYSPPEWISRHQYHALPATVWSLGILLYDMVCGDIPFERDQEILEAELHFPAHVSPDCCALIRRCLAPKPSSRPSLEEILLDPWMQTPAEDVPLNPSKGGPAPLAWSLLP
Experiment [17] has as its target Dual specificity tyrosine-phosphorylation-regulated kinase 1B (Homo sapiens) (UniProt Q9Y463). The experiment is described as follows: Binding affinity to human DYRK1B at 200 nM by cell-based competition binding assay relative to control in presence of DTT. The method, boiled down: as §2
The target of experiment [18] is Cyclin-dependent kinase 9 (Homo sapiens) (UniProt P50750). Briefly: Binding affinity to human CDK9 at 200 nM by cell-based competition binding assay relative to control in presence of DTT. The method, boiled down: as §2
Experiment [19] concerns the target Platelet-derived growth factor receptor beta (Homo sapiens) (UniProt P09619). Briefly: Binding affinity to human PDGFRbeta at 200 nM by cell-based competition binding assay relative to control in presence of DTT.
The target of experiment [20] is MAP/microtubule affinity-regulating kinase 3 (Homo sapiens) (UniProt P27448). Briefly: Binding affinity to human MARK3 at 50 nM by cell-based competition binding assay relative to control in presence of DTT. The gist of the method: as §1
Experiment [21] concerns the target ALK tyrosine kinase receptor (Homo sapiens) (UniProt Q9UM73). The experiment is described as follows: Binding affinity to human ALK at 50 nM by cell-based competition binding assay relative to control in presence of DTT. The gist of the method: as §3
The target of experiment [22] is Receptor tyrosine-protein kinase erbB-4 (Homo sapiens) (UniProt Q15303). The experiment is described as follows: Binding affinity to human ERBB4 at 50 nM by cell-based competition binding assay relative to control in presence of DTT. The gist of the method: as §2

Mitogen-activated protein kinase 3 (Homo sapiens), sequence (P27361 whole entry): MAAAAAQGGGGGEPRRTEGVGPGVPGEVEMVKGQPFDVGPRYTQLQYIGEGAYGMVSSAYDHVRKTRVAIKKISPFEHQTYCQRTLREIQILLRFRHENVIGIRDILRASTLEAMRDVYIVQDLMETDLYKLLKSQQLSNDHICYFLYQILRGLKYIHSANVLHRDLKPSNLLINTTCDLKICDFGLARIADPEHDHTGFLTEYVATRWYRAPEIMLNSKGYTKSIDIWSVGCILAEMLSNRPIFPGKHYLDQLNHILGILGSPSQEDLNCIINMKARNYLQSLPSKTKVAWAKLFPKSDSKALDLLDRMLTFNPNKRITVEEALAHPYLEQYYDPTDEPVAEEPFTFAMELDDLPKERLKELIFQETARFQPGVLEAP
MAP kinase-interacting serine/threonine-protein kinase 1 (Homo sapiens), sequence (Q9BUB5 whole entry, looked up): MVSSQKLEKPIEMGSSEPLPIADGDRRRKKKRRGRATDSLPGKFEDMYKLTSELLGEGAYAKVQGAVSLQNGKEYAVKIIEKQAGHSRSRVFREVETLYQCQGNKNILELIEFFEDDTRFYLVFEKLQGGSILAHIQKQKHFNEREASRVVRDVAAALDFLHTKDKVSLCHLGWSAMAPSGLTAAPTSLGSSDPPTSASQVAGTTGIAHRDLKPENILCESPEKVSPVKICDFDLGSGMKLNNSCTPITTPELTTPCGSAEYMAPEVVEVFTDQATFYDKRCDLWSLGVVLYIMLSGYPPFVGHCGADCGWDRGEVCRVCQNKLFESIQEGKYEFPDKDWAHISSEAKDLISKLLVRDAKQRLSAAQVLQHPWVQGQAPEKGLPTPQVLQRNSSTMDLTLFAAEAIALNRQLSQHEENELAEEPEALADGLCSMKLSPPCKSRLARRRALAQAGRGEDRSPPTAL

For `CO[C@@H]1[C@H](N(C)C(=O)CCC(=O)NCCC(=O)NCCC(=O)NCCC(N)=O)C[C@H]2O[C@]1(C)n1c3ccccc3c3c4c(c5c6ccccc6n2c5c31)C(=O)NC4`, the Selectivity ratio in [1] is 14. In addition, the Activity in experiment [2] was 41%; in [3] it was 34%; in [4] it was 93%; in experiment [5], 82%; in experiment [6], 100%; in experiment [7], 94%. The Activity in experiment [8] was 5.2%; in experiment [9] it was 31%; in experiment [10], 100%; in experiment [11] it was 4.2%.

In the case of `CO[C@@H]1[C@H](N(C)C(=O)CCC(=O)NCCC(=O)NCCC(=O)NCCC(=O)NCCC(=O)NCCC(=O)NCCC(=O)NCCC(=O)N[C@H]2CSSC[C@@H](C(=O)NCC(N)=O)NC(=O)CNC(=O)[C@H](Cc3ccccc3)NC(=O)[C@H](C(C)C)NC(=O)[C@H](CCCNC(=N)N)NC(=O)[C@H](Cc3ccccc3)NC(=O)[C@H](C(C)C)NC2=O)C[C@H]2O[C@]1(C)n1c3ccccc3c3c4c(c5c6ccccc6n2c5c31)C(=O)NC4` ({Staurosporine-Suc-βAla-βAla-βAla-βAla-βAla-βAla-βAla}-CVFRVFGCG-NH2; disulfide 1-8), the Activity in [12] was found to be 96%; in experiment [13], 0.65%; in experiment [14], 100%; in experiment [15], 100%; in experiment [16], 100%; in experiment [17], 14%. Moreover, the Activity in experiment [18] worked out at 100%; in experiment [19] it was 3.2%.

For the compound `CO[C@@H]1[C@H](N(C)C(=O)CCC(=O)NCCC(=O)NCCC(=O)NCCC(=O)NCCC(=O)NCCC(=O)NCCC(=O)NCCC(=O)N[C@H]2CNC(=O)C[C@@H](C(N)=O)NC(=O)CNC(=O)[C@H](Cc3ccccc3)NC(=O)[C@H](C(C)C)NC(=O)[C@H](CCCNC(=N)N)NC(=O)[C@H](Cc3ccccc3)NC(=O)[C@H](C(C)C)NC2=O)C[C@H]2O[C@]1(C)n1c3ccccc3c3c4c(c5c6ccccc6n2c5c31)C(=O)NC4` ({Staurosporine-Suc-βAla-βAla-βAla-βAla-βAla-βAla-βAla}-[Dap]VFRVFGD-NH2; lactam 1-8), the Activity in [20] was determined as 61%; in [21] it was 92%; in experiment [22], 100%.
